Among the data in ChEMBL document CHEMBL1155662, “New phloroglucinol derivatives from Hypericum papuanum” (2000) are MIC values, retold here.

SMILES strings stand for the structures. ≈ marks a conversion by molar mass, not a printed value. Where only a bound is given, the exact number is not on record here.

Assay type in all cases: functional
One experiment deals with Bacillus cereus. The experiment is described as follows: Antibacterial activity against Bacillus cereus ATCC 10702 after 20 hrs by MTT assay. The note with it: ATCC 10702, 20 h. In outline: (§1)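 Twofold broth doubling-dilution in nutrient broth. Overnight 37 °C cultures diluted to about 10^5 cells/mL. Compounds from 1 mg/mL MeOH stocks were dried in the first wells, then redissolved in DMSO, broth and culture before serial dilution. Plates held 20 h at 37 °C in a moist atmosphere. 0.25% aqueous MTT was added and plates reincubated 4 h; violet turbid wells scored as living bacteria.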

Experiment [1] relates to Staphylococcus epidermidis. The experiment is described as follows: Antibacterial activity against Staphylococcus epidermidis ATCC 12228 after 20 hrs by MTT assay. The settings on record: ATCC 12228, 20 h. In outline: as §1
A further experiment concerns Micrococcus luteus. As to the kind of experiment: Antibacterial activity against Micrococcus luteus ATCC 9341 after 20 hrs by MTT assay. The settings on record: ATCC 9341, 20 h. In outline: as §1
Background: Tetrazolium assays rely on reduction of a dye to a coloured formazan, in cell work by metabolically active cells.

A word on the MIC: it is the lowest concentration found to suppress growth. Low values mean inhibition by little substance, high ones a need for much substance. On to `C=C(C)[C@@H]1CC23C(=O)C(C(=O)C(C)C)=C(O)[C@](C)(C[C@H]2C1(C)C)C3=O` [LALIBINONE A], for which the MIC (against Bacillus cereus; in experiment [1]; in the experiment with Micrococcus luteus) was 64 µg/mL (≈ 186 µM) throughout.
For the compound `C=C(C)[C@H]1CC23C(=O)[C@@](C)(C[C@H]2C1(C)C)C(=O)C(C(=O)C(C)CC)=C3O` (stereo partly drawn) [LALIBINONE D], the MIC in the experiment on Bacillus cereus is 16 µg/mL (≈ 44.6 µM); in experiment [1], 32 µg/mL (≈ 89.3 µM); against Micrococcus luteus it was 64 µg/mL (≈ 179 µM).
Take `C=C(C)[C@H]1CC23C(=O)C(C(=O)C(C)C)=C(O)[C@](C)(C[C@H]2C1(C)C)C3=O` [LALIBINONE B]: the values for the MIC (against Bacillus cereus; in experiment [1]; in the experiment with Micrococcus luteus) were 64 µg/mL (≈ 186 µM), 128 µg/mL (≈ 372 µM) and 64 µg/mL (≈ 186 µM), respectively.
Consider `C=C(C)[C@@H]1CC23C(=O)[C@@](C)(C[C@H]2C1(C)C)C(=O)C(C(=O)C(C)CC)=C3O` (stereo partly drawn) [LALIBINONE C], for which the MIC turned out to be 16 µg/mL (≈ 44.6 µM) with Bacillus cereus, 32 µg/mL (≈ 89.3 µM) in experiment [1] and 64 µg/mL (≈ 179 µM) against Micrococcus luteus.
For `O=C(N[C@H](CO)[C@H](O)c1ccc([N+](=O)[O-])cc1)C(Cl)Cl` [CHLORAMPHENICOL], in that order: 2 µg/mL (≈ 6.19 µM), 4 µg/mL (≈ 12.4 µM) and 1 µg/mL (≈ 3.09 µM).
In the case of `CC(C)C(=O)C1=C(O)[C@]2(C)C[C@H]3C(C)(C)CCC3(C1=O)C2=O` [LALIBINONE E], the MIC against Bacillus cereus was more than 128 µg/mL; in experiment [1], more than 256 µg/mL; with Micrococcus luteus, more than 128 µg/mL.
